The text below walks through data of ChEMBL document CHEMBL3817832, “Optimizing Ligand Efficiency of Selective Androgen Receptor Modulators (SARMs)” (ACS Med Chem Lett, 2016).

One data set deals with T1, Androgen receptor (Homo sapiens, UniProt P10275).
T1 sequence (P10275 whole entry): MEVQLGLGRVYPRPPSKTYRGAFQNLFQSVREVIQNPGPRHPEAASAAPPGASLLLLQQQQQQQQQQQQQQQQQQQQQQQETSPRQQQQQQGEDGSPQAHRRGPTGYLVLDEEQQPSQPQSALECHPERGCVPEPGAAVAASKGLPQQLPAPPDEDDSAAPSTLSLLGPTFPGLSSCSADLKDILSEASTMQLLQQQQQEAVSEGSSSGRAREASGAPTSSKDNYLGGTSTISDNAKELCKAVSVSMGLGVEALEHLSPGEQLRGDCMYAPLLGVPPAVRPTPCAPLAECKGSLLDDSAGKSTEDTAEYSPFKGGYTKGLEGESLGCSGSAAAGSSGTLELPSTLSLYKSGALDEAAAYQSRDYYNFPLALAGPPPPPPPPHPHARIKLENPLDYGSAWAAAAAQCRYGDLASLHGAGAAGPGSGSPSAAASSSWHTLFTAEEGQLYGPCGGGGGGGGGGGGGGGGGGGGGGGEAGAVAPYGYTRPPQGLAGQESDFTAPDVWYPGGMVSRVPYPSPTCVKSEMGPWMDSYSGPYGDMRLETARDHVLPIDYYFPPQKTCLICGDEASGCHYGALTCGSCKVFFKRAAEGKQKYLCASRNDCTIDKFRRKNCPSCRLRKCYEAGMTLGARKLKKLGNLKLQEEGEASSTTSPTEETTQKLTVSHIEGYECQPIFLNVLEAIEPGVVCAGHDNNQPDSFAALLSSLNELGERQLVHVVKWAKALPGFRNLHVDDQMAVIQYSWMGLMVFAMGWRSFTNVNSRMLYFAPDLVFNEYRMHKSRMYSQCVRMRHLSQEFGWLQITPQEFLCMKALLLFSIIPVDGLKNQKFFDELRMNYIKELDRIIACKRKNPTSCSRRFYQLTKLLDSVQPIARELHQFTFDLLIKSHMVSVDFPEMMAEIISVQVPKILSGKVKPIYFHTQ
Kind of data set: Modulation of human androgen receptor expressed in African green monkey CV1 cells after 24 hrs by luciferase reporter gene assay. Format: cell-based, CV-1. In outline:
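Functional AR activity is read out by a luciferase reporter gene assay in mammalian cells transfected with the human AR gene. EC50 is derived from the response and reported as pEC50 (−log EC50).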
On the technique in general: In a reporter assay the amount or activity of a reporter protein is the signal.

A short description of data set [1]: Kinetic aqueous solubility of the compound in PBS at pH 7.4 after 1 hr by chemiluminescent nitrogen detection method. Format: physicochemical. To be noted: read-out: Kinetic_solubility. In outline:
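High-throughput kinetic aqueous solubility at pH 7.4. The test compound is added from a DMSO stock, and dissolved compound is quantified by chemiluminescent nitrogen detection (CLND).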

Data set [2] in a line: Oral bioavailability in Wistar Han rat at 10 mg/kg, administered as single dose via oral gavage by LC-MS/MS analysis. Format: ADME, organism-based. Particulars: in vivo.
Data set [3] can be described thus: Half life in Wistar Han rat at 5 mg/kg, administered as single dose via oral gavage by LC-MS/MS analysis. To be noted: in vivo. Format: ADME, organism-based.
Data set [4] can be described thus: […] in iv dosed Wistar Han rat administered as single dose by LC-MS/MS analysis. Format: ADME, organism-based. To be noted: in vivo.

Molecules are shown by their SMILES. Converted amounts (≈) assume the structure as drawn.

As for `Cc1c(C(O)(C#CC2CC2)C(F)(F)F)ccc(C#N)c1Cl` (stereo not drawn), the EC50 (in general, the concentration that produces a half-maximal response) at Androgen receptor is 15.8 nM.
Same read-out and setting: for `Cc1c(C(O)(c2nccs2)C(F)(F)F)ccc(C#N)c1C(F)(F)F` (stereo not drawn) the value was 10.5 nM.
The molecule `N#Cc1ccc(C(O)(c2nccs2)C(F)(F)F)cc1C(F)(F)F` (stereo not drawn) showed an EC50 on Androgen receptor of 2 nM.
As for `Cc1c(C(O)(c2ccc(Cl)o2)C(F)(F)F)ccc(C#N)c1C(F)(F)F` (stereo not drawn), it took 2.88 nM to reach a half-maximal effect at Androgen receptor (EC50).
Same read-out and setting: for `N#Cc1ccc(C(O)(CO)C(F)(F)F)cc1C(F)(F)F` (stereo not drawn) the value was 10000 nM.
`C/C=C(\C)C(O)(c1ccc(C#N)c(C(F)(F)F)c1)C(F)(F)F` (stereo not drawn) had a concentration for a half-maximal effect (EC50) at Androgen receptor of 39.8 nM.
The same measure, in the same setting: to `Cc1c(C(O)(C2CC2)C(F)(F)F)ccc(C#N)c1Cl` (stereo not drawn) belongs 0.2 nM.
As to `Cc1c(C(O)(C2CC2)C(F)(F)F)ccc(C#N)c1C(F)(F)F` (stereo not drawn), the solubility kinetic at 1 h in data set [1] was 245 µM (≈ 79.2 µg/mL). For the same molecule, the bioavailability (as a rule, the share of a dose that reaches the circulation, judged against a reference dose that is usually intravenous) in data set [2] stood at 37%. For the same molecule, in data set [3], the half-life (commonly the time in which the quantity being followed falls by half) was 10 h. A half-maximal response at Androgen receptor (EC50) required 0.0316 nM.
On to `Cc1c(C(O)(c2cocn2)C(F)(F)F)ccc(C#N)c1C(F)(F)F` (stereo not drawn), for which, in data set [1], the solubility kinetic at 1 h is greater than 400 µM. Further, in data set [2], the bioavailability stood at 100%. In data set [3], the half-life is 5.5 h. This molecule showed an EC50 at Androgen receptor of 0.501 nM.
`CCC(O)(c1ccc(C#N)c(Cl)c1C)C(F)(F)F` (stereo not drawn) showed a half-maximal effective concentration (EC50) at Androgen receptor of 2 nM.
Still for that read-out and setting: for `Cc1c(C#N)ccc(C(C)(O)C(F)(F)F)c1C` (stereo not drawn) the value was 2510 nM; for `N#Cc1ccc(C(O)(C2CCC2)C(F)(F)F)cc1C(F)(F)F` (stereo not drawn), 1.58 nM; for `Cc1c(C(O)(c2ccco2)C(F)(F)F)ccc(C#N)c1C(F)(F)F` (stereo not drawn), 0.251 nM.
Still for that read-out and setting: for `Cc1c(C(O)(C(C)C)C(F)(F)F)ccc(C#N)c1C(F)(F)F` (stereo not drawn) the value was 0.251 nM.
Same read-out and setting: for `C=C(C)C(O)(c1ccc(C#N)c(C(F)(F)F)c1)C(F)(F)F` (stereo not drawn) the value was 31.6 nM; for `Cc1c(C(O)(C2CCC2)C(F)(F)F)ccc(C#N)c1C(F)(F)F` (stereo not drawn), 0.2 nM.
On to `N#Cc1ccc(C(O)(c2cscn2)C(F)(F)F)cc1C(F)(F)F` (stereo not drawn), for which, on Androgen receptor, the response was half-maximal at 2 nM (EC50).
For the molecule `N#Cc1ccc(C(O)(C2CC2)C(F)(F)F)cc1C(F)(F)F` (stereo not drawn), in data set [2], the bioavailability turned out to be 86%. The molecule also gave a half-life in data set [3] of 20 h. For the same molecule, on Androgen receptor, the concentration giving a half-maximal response (EC50) was 0.158 nM.
Take `Cc1c(C(O)(C(C)(C)C)C(F)(F)F)ccc(C#N)c1Cl` (stereo not drawn): a half-maximal response on Androgen receptor (EC50) required 79.4 nM.
In the case of `Cc1c(C(O)(c2ccc(Cl)s2)C(F)(F)F)ccc(C#N)c1C(F)(F)F` (stereo not drawn), on Androgen receptor, the 50% effective concentration (EC50) is 5.62 nM.
Still for that read-out and setting: for `Cc1c(C#N)ccc(C(O)(C2CC2)C(F)(F)F)c1C` (stereo not drawn) the value was 1.58 nM; for `CC(C)CC(O)(c1ccc(C#N)c(Cl)c1Cl)C(F)(F)F` (stereo not drawn), 3.16 nM.
The same measure, in the same setting: to `Cc1c(C(O)(c2cscn2)C(F)(F)F)ccc(C#N)c1C(F)(F)F` (stereo not drawn) belongs 5.89 nM; to `N#Cc1ccc(C(O)(c2ccc(Cl)s2)C(F)(F)F)cc1C(F)(F)F` (stereo not drawn), 20 nM.
On the same count and under the same terms, to `CC(O)(c1ccc(C#N)c(Cl)c1Cl)C(F)(F)F` (stereo not drawn) belongs 63.1 nM; to `CC(C)C(O)(c1ccc(C#N)c(Cl)c1Cl)C(F)(F)F` (stereo not drawn), 0.794 nM.
Molecule `N#Cc1ccc(C(O)(C2CC2)C(F)(F)F)c(Cl)c1Cl` (stereo not drawn) had a half-maximal effective concentration (EC50) on Androgen receptor of 0.2 nM.
`CC(C)C(O)(c1ccc(C#N)c(Cl)c1)C(F)(F)F` (stereo not drawn) had an EC50 at Androgen receptor of 3.98 nM.
The same measure, in the same setting: to `Cc1c(C#N)ccc(C(O)(CC(C)(C)C)C(F)(F)F)c1C` (stereo not drawn) belongs 20 nM; to `Cc1c(C(O)(CC(C)(C)C)C(F)(F)F)ccc(C#N)c1Cl` (stereo not drawn), 3.98 nM.
`N#Cc1ccc(C(O)(C(F)(F)F)C(F)(F)F)cc1C(F)(F)F` gave an EC50 on Androgen receptor of 15.8 nM.
Still for that read-out and setting: for `CC(C)(C)CC(O)(c1ccc(C#N)c(Cl)c1Cl)C(F)(F)F` (stereo not drawn) the value was 3.16 nM; for `Cc1c(C(O)(C#CC(C)(C)C)C(F)(F)F)ccc(C#N)c1Cl` (stereo not drawn), 79.4 nM.
On the same count and under the same terms, for `C=CC(O)(c1ccc(C#N)c(C(F)(F)F)c1)C(F)(F)F` (stereo not drawn) the value was 12.6 nM; for `Cc1c(C(O)(C(C)C)C(F)(F)F)ccc(C#N)c1Cl` (stereo not drawn), 0.794 nM.
On to `N#Cc1ccc(C(O)(C2CC2)C(F)(F)F)cc1Cl` (stereo not drawn), for which, in data set [4], the clearance – broadly, the rate of elimination divided by the concentration – stood at 0.72 L/h/kg. Moreover, the solubility kinetic at 1 h in data set [1] was greater than 400 µM. The bioavailability in data set [2] was determined as 80%. This molecule gave a half-life in data set [3] of 18 h. On Androgen receptor, this molecule had an EC50 of 0.398 nM.
On Androgen receptor, `N#Cc1ccc(C(O)(c2ccc(Cl)o2)C(F)(F)F)cc1C(F)(F)F` (stereo not drawn) had a half-maximal effective concentration (EC50) of 2.51 nM.
Still for that read-out and setting: for `CC(C)(C)C(O)(c1ccc(C#N)c(Cl)c1)C(F)(F)F` (stereo not drawn) the value was 158 nM; for `N#Cc1ccc(C(O)(c2ccco2)C(F)(F)F)cc1C(F)(F)F` (stereo not drawn), 1.26 nM.
Consider `Cc1c(C#N)ccc(C(O)(C(C)C)C(F)(F)F)c1C` (stereo not drawn), for which, on Androgen receptor, the response was half-maximal at 12.6 nM (EC50).
With `N#Cc1ccc(C(O)(c2cocn2)C(F)(F)F)cc1C(F)(F)F` (stereo not drawn), in data set [1], the solubility kinetic at 1 h is greater than 700 µM. For the same molecule, the bioavailability in data set [2] was 83%. In data set [3], this molecule had a half-life of 8 h. At Androgen receptor, this molecule showed an EC50 of 1.26 nM.
`Cc1c(C(C)(C)C(O)C(F)(F)F)ccc(C#N)c1C(F)(F)F` (stereo not drawn) had a concentration giving a half-maximal response (EC50) at Androgen receptor of 15.8 nM.
In the case of `Cc1c(C(O)(C(F)(F)F)C(F)(F)F)ccc(C#N)c1Cl`, the EC50 at Androgen receptor is 20 nM.
The same measure, in the same setting: for `CC(C)C(O)(c1ccc(C#N)c(C(F)(F)F)c1)C(F)(F)F` (stereo not drawn) the value was 7.94 nM; for `N#Cc1ccc(C(O)(C2CCC2)C(F)(F)F)c(Cl)c1Cl` (stereo not drawn), 0.631 nM.
At Androgen receptor, `CCC(O)(c1ccc(C#N)c(Cl)c1Cl)C(F)(F)F` (stereo not drawn) had a concentration for a half-maximal effect (EC50) of 2.51 nM.
Same read-out and setting: for `Cc1c(C(C)(O)C(F)(F)F)ccc(C#N)c1C(F)(F)F` (stereo not drawn) the value was 3.98 nM.
`N#Cc1ccc(C(O)(C2CCCC2)C(F)(F)F)cc1Cl` (stereo not drawn) had a 50% effective concentration (EC50) on Androgen receptor of 3.16 nM.
In data set [2], `CCC(O)(c1ccc(C#N)c(C(F)(F)F)c1)C(F)(F)F` (stereo not drawn) returned a bioavailability of 70%. This molecule gave a half-life in data set [3] of 83 h. On Androgen receptor, this molecule showed an EC50 of 3.98 nM.
`Cc1c(C(O)(C(F)(F)F)C(F)(F)F)ccc(C#N)c1C(F)(F)F` showed an EC50 on Androgen receptor of 1.58 nM.
On the same count and under the same terms, for `N#Cc1ccc(C(O)(C2CCC2)C(F)(F)F)cc1Cl` (stereo not drawn) the value was 1.58 nM.
